Results as given in paper PMC7359933 (Clinical and Translational Science, 2020).
Like-named read-outs stand apart in the source and are kept apart here. Marks after values point to notes of the source that are not given here.

Assays:
[1] = tested on: healthy volunteers; assay: Thorough QT/QTc study part 2: Holter ECG, Fridericia-corrected QT interval; type: in vivo, human
How it was run: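 Healthy subjects, randomized four-period crossover with 10-day washouts, fed: oral fostemsavir 1,200 mg q.d. or 2,400 mg b.i.d. for 7 days, placebo b.i.d., or single moxifloxacin 400 mg on day 7. Triplicate ECGs from 24-h Holter, read centrally. Baseline is the mean of day-1 predose readings; readings 0.5–22.25 h post-dose on day 7. Linear mixed model gives 90% CI; bound 10 msec; assay sensitivity >5 msec at 2–4 h.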

[2] = tested on: healthy volunteers; design: species or system human; conditions: at observed mean TMR Cmax, healthy adults
[3] = tested on: healthy volunteers; assay: Adverse events and discontinuations in thorough QT study part 2; type: in vivo, human
[4] = tested on: healthy volunteers; assay: Thorough QT study part 1 sentinel cohort safety; type: in vivo, human; conditions: fostemsavir 2,400 mg b.i.d. for 7 days (n = 6)
[5] = tested on: healthy volunteers; conditions: total daily fostemsavir dose of 20–2,400 mg ref 10; cited from earlier work
[6] = tested on: HIV‐1; conditions: cited from earlier work
[7] = tested on: heavily treatment‐experienced subjects; conditions: treated for 96 weeks, BRIGHTE, fostemsavir 600 mg b.i.d. ref 23; cited from earlier work
[8] = TMR after FTR 600 mg b.i.d., N = 16, healthy adults ref 21; cited from earlier work
[9] = fostemsavir 1,200 mg q.d., at 6 hours postdose
[10] = fostemsavir 2,400 mg b.i.d., at 5 hours post‐AM dose

SMILES: COc1cnc(-n2cnc(C)n2)c2c1c(C(=O)C(=O)N1CCN(C(=O)c3ccccc3)CC1)cn2COP(=O)(O)O [fostemsavir]
- Mean change from baseline, msec ddQTcF ([1]; FTR 1,200 mg q.d. (A), day 7, 0.5 hour): –7.44 msec
- Mean change from baseline, msec ddQTcF ([1]; FTR 1,200 mg q.d. (A), day 7, 1 hour): –7.25 msec
- Mean change from baseline, msec ddQTcF ([1]; FTR 1,200 mg q.d. (A), day 7, 2 hour): –6.78 msec
- Mean change from baseline, msec ddQTcF ([1]; FTR 1,200 mg q.d. (A), day 7, 3 hour): –7.54 msec
- Mean change from baseline, msec ddQTcF ([1]; FTR 1,200 mg q.d. (A), day 7, 4 hour): –3.37 msec
- Mean change from baseline, msec ddQTcF ([1]; FTR 1,200 mg q.d. (A), day 7, 5 hour): –0.49 msec
- Mean change from baseline, msec ddQTcF ([1]; FTR 1,200 mg q.d. (A), day 7, 6 hour): –4.52 msec
- Mean change from baseline, msec ddQTcF ([1]; FTR 1,200 mg q.d. (A), day 7, 8 hour): –6.87 msec
- Mean change from baseline, msec ddQTcF ([1]; FTR 1,200 mg q.d. (A), day 7, 10 hour): 0.76 ms
- Mean change from baseline, msec ddQTcF ([1]; FTR 1,200 mg q.d. (A), day 7, 11.5 hour): –5.31 msec
- Mean change from baseline, msec ddQTcF ([1]; FTR 1,200 mg q.d. (A), day 7, 14 hour): –7.05 msec
- Mean change from baseline, msec ddQTcF ([1]; FTR 1,200 mg q.d. (A), day 7, 15 hour): –3.84 msec
- Mean change from baseline, msec ddQTcF ([1]; FTR 1,200 mg q.d. (A), day 7, 16 hour): –1.48 msec
- Mean change from baseline, msec ddQTcF ([1]; FTR 1,200 mg q.d. (A), day 7, 22.25 hour): –3.18 msec
- Mean difference vs. placebo (90% CI), msec ddQTcF ([1]; FTR 1,200 mg q.d. (A–D), day 7, 0.5 hour): 0.10 (–1.98, 2.18) msec
- Mean difference vs. placebo (90% CI), msec ddQTcF ([1]; FTR 1,200 mg q.d. (A–D), day 7, 1 hour): 0.51 (–1.57, 2.58) msec
- Mean difference vs. placebo (90% CI), msec ddQTcF ([1]; FTR 1,200 mg q.d. (A–D), day 7, 2 hour): 3.84 (1.75, 5.93) msec
- Mean difference vs. placebo (90% CI), msec ddQTcF ([1]; FTR 1,200 mg q.d. (A–D), day 7, 3 hour): 2.49 (0.40, 4.57) msec
- Mean difference vs. placebo (90% CI), msec ddQTcF ([1]; FTR 1,200 mg q.d. (A–D), day 7, 4 hour): 3.66 (1.58, 5.75) msec
- Mean difference vs. placebo (90% CI), msec ddQTcF ([1]; FTR 1,200 mg q.d. (A–D), day 7, 5 hour): 4.18 (2.11, 6.26) msec
- Mean difference vs. placebo (90% CI), msec ddQTcF ([1]; FTR 1,200 mg q.d. (A–D), day 7, 6 hour): 4.27 (2.19, 6.34) msec
- Mean difference vs. placebo (90% CI), msec ddQTcF ([1]; FTR 1,200 mg q.d. (A–D), day 7, 10 hour): 3.94 (1.86, 6.01) msec
- Mean difference vs. placebo (90% CI), msec ddQTcF ([1]; FTR 1,200 mg q.d. (A–D), day 7, 11.5 hour): 1.61 (–0.48, 3.69) msec
- Mean difference vs. placebo (90% CI), msec ddQTcF ([1]; FTR 1,200 mg q.d. (A–D), day 7, 14 hour): –0.10 (–2.18, 1.972) msec
- Mean difference vs. placebo (90% CI), msec ddQTcF ([1]; FTR 1,200 mg q.d. (A–D), day 7, 15 hour): 0.30 (–1.78, 2.38) msec
- Mean difference vs. placebo (90% CI), msec ddQTcF ([1]; FTR 1,200 mg q.d. (A–D), day 7, 16 hour): 0.04 (–2.04, 2.12) msec
- Mean difference vs. placebo (90% CI), msec ddQTcF ([1]; FTR 1,200 mg q.d. (A–D), day 7, 22.25 hour): 0.29 (–1.79, 2.36) msec
- Mean change from baseline, msec ddQTcF ([1]; FTR 2,400 mg b.i.d. (B), day 7, 0.5 hour): –6.04 msec
- Mean change from baseline, msec ddQTcF ([1]; FTR 2,400 mg b.i.d. (B), day 7, 1 hour): –6.15 msec
- Mean change from baseline, msec ddQTcF ([1]; FTR 2,400 mg b.i.d. (B), day 7, 2 hour): –6.90 msec
- Mean change from baseline, msec ddQTcF ([1]; FTR 2,400 mg b.i.d. (B), day 7, 3 hour): –3.67 msec
- Mean change from baseline, msec ddQTcF ([1]; FTR 2,400 mg b.i.d. (B), day 7, 4 hour): 1.64 ms
- Mean change from baseline, msec ddQTcF ([1]; FTR 2,400 mg b.i.d. (B), day 7, 5 hour): 6.50 ms
- Mean change from baseline, msec ddQTcF ([1]; FTR 2,400 mg b.i.d. (B), day 7, 6 hour): 0.18 ms
- Mean change from baseline, msec ddQTcF ([1]; FTR 2,400 mg b.i.d. (B), day 7, 8 hour): –3.46 msec
- Mean change from baseline, msec ddQTcF ([1]; FTR 2,400 mg b.i.d. (B), day 7, 10 hour): 1.51 ms
- Mean change from baseline, msec ddQTcF ([1]; FTR 2,400 mg b.i.d. (B), day 7, 11.5 hour): –3.88 msec
- Mean change from baseline, msec ddQTcF ([1]; FTR 2,400 mg b.i.d. (B), day 7, 14 hour): –1.65 msec
- Mean change from baseline, msec ddQTcF ([1]; FTR 2,400 mg b.i.d. (B), day 7, 15 hour): 4.45 ms
- Mean change from baseline, msec ddQTcF ([1]; FTR 2,400 mg b.i.d. (B), day 7, 16 hour): 8.59 ms
- Mean change from baseline, msec ddQTcF ([1]; FTR 2,400 mg b.i.d. (B), day 7, 22.25 hour): 0.16 ms
- Mean difference vs. placebo (90% CI), msec ddQTcF ([1]; FTR 2,400 mg b.i.d. (B–D), day 7, 0.5 hour): 1.50 (–0.63, 3.62) msec
- Mean difference vs. placebo (90% CI), msec ddQTcF ([1]; FTR 2,400 mg b.i.d. (B–D), day 7, 1 hour): 1.61 (–0.51, 3.73) msec
- Mean difference vs. placebo (90% CI), msec ddQTcF ([1]; FTR 2,400 mg b.i.d. (B–D), day 7, 2 hour): 3.72 (1.60, 5.84) msec
- Mean difference vs. placebo (90% CI), msec ddQTcF ([1]; FTR 2,400 mg b.i.d. (B–D), day 7, 3 hour): 6.36 (4.23, 8.48) msec
- Mean difference vs. placebo (90% CI), msec ddQTcF ([1]; FTR 2,400 mg b.i.d. (B–D), day 7, 4 hour): 8.67 (6.55, 10.79) msec
- Mean difference vs. placebo (90% CI), msec ddQTcF ([1]; FTR 2,400 mg b.i.d. (B–D), day 7, 5 hour): 11.18 (9.05, 13.30) msec
- Mean difference vs. placebo (90% CI), msec ddQTcF ([1]; FTR 2,400 mg b.i.d. (B–D), day 7, 6 hour): 8.96 (6.84, 11.10) msec
- Mean difference vs. placebo (90% CI), msec ddQTcF ([1]; FTR 2,400 mg b.i.d. (B–D), day 7, 8 hour): 5.33 (3.21, 7.46) msec
- Mean difference vs. placebo (90% CI), msec ddQTcF ([1]; FTR 2,400 mg b.i.d. (B–D), day 7, 10 hour): 4.69 (2.57, 6.81) msec
- Mean difference vs. placebo (90% CI), msec ddQTcF ([1]; FTR 2,400 mg b.i.d. (B–D), day 7, 11.5 hour): 3.04 (0.92, 5.17) msec
- Mean difference vs. placebo (90% CI), msec ddQTcF ([1]; FTR 2,400 mg b.i.d. (B–D), day 7, 14 hour): 5.30 (3.18, 7.43) msec
- Mean difference vs. placebo (90% CI), msec ddQTcF ([1]; FTR 2,400 mg b.i.d. (B–D), day 7, 15 hour): 8.60 (6.47, 10.73) msec
- Mean difference vs. placebo (90% CI), msec ddQTcF ([1]; FTR 2,400 mg b.i.d. (B–D), day 7, 16 hour): 10.10 (7.98, 12.23) msec
- Mean difference vs. placebo (90% CI), msec ddQTcF ([1]; FTR 2,400 mg b.i.d. (B–D), day 7, 22.25 hour): 3.63 (1.51, 5.75) msec
- change from placebo in baseline‐adjusted Fridericia‐corrected QTc (ddQTcF) ([1]; Fostemsavir 1,200 mg b.i.d.): did not result in a clinically meaningful change
- effect on heart rate, QRS or PR intervals, or waveform morphology ([1]; fostemsavir 1,200 mg q.d. and 2,400 mg b.i.d.): did not have a clinically meaningful effect
- upper bound of the 90% CI around ddQTcF ([1]; fostemsavir 1,200 mg q.d., all time points): below 10 msec
- ddQTcF upper bound of two‐sided 90% CI at maximum [1, 9]: 6.3 ms
- maximum time‐matched ddQTcF [1, 9]: 4.3 ms
- subjects with maximum QTcF between 450 and 480 msec ([1]; fostemsavir 2,400 mg b.i.d.): Three
- subjects with maximum change in QTcF between 30 and 60 msec ([1]; fostemsavir 2,400 mg b.i.d.): Four
- ddQTcF upper bound of two‐sided 90% CI at maximum [1, 10]: 13.3 ms
- maximum time‐matched ddQTcF [1, 10]: 11.2 ms
- ddQTcF upper bound of two‐sided 90% CI at maximum ([1]; fostemsavir 2,400 mg b.i.d., at 5 hours post‐AM dose, listed as FTR): 13.3 (at 5 hour) msec
- ddQTcF upper 90% CI boundary, model‐predicted ([2]; FTR 600 mg b.i.d. + cobicistat 150 mg q.d.): ≤ 5.0 ms
- ddQTcF upper 90% CI boundary, model‐predicted ([2]; FTR 600 mg b.i.d. + cobicistat 150 mg q.d., listed as FTR): 5.0 ^a msec
- ddQTcF upper 90% CI boundary, model‐predicted ([2]; FTR 600 mg b.i.d.): ≤ 3.2 ms
- ddQTcF upper 90% CI boundary, model‐predicted ([2]; FTR 600 mg b.i.d., listed as FTR): 3.2 ^a msec
- AE rate ([3]; fostemsavir 1,200 mg q.d.): 53%
- headache ([3]; fostemsavir 1,200 mg q.d.): 16%
- AE rate ([3]; fostemsavir 2,400 mg b.i.d.): 56%
- headache ([3]; fostemsavir 2,400 mg b.i.d.): 35%
- subjects discontinued for AEs ([3]; fostemsavir 2,400 mg b.i.d. (vomiting, elevated aminotransferases, rash, headache/anxiety/dyspnea/pharyngeal edema)): five
- safety data [4]: all AEs (primarily dizziness and headache) were mild and there were no relevant cardiac signals
- cardiovascular abnormalities [5]: no clinically relevant cardiovascular abnormalities were observed
- activity with regard to HIV‐1 tropism [6]: active regardless of HIV‐1 tropism
- in vitro cross‐resistance to other antiretroviral drug classes [6]: no in vitro cross‐resistance
- subjects discontinued due to QT prolongation (> 450 msec) [7]: Less than 2%
- subjects discontinued due to QT prolongation (> 450 msec), number/total [7]: 7/371
- Mean Cmax [8]: 2,096 ^b ng/mL
